Measured values from ChEMBL document CHEMBL1143389, “Synthesis, structure and antibacterial activity of new 2-(1-(2-(substituted-phenyl)-5-methyloxazol-4-yl)-3-(2-substitued-phenyl)-4,5-dihydro-1H-pyrazol-5-yl)-7-substitued-1,2,3,4-tetrahydroisoquinoline derivatives” (Bioorg Med Chem, 2009).
Values after ≈ are worked out from the molar mass of the structure shown.

Experiments:
Escherichia coli = test: Antimicrobial activity against Escherichia coli after 24 hrs by MTT assay
Bacillus subtilis = test: Antimicrobial activity against Bacillus subtilis ATCC 6633 after 24 hrs by MTT assay; assay type: functional; details: ATCC 6633, 24 h
Method in brief: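 Mueller-Hinton medium (casein hydrolysate, soluble starch, beef extract). Compounds were serially diluted in DMSO in medium, with an inoculum of about 10⁵ cfu/mL, and incubated at 37 °C for 24 h. MIC was read visually. MTT (2 mg/mL in PBS, pH 7.4) was then added for 4–5 h at room temperature. Dye was extracted with isopropanol containing 5% 1 mol/L HCl for 12 h, and OD was read at 550 nm.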

Pseudomonas fluorescens = test: Antimicrobial activity against Pseudomonas fluorescens ATCC 13525 after 24 hrs by MTT assay; details: ATCC 13525, 24 h
Staphylococcus aureus = test: Antimicrobial activity against Staphylococcus aureus ATCC 6538 after 24 hrs by MTT assay; details: ATCC 6538, 24 h
[1] = Inhibition of Bacillus subtilis DNA gyrase
Method in brief: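 Gyrase purified from B. subtilis cells at 0–4 °C. Cells were lysed with lysozyme in HEPES-KOH pH 8.0/sucrose/Mg acetate/DTT/PMSF for 2.5 h, then treated with KCl–Brij. The cleared lysate at 0.2 M KCl went onto a column, eluted with ATP–Mg acetate–KCl, then high KCl, then urea, and was dialyzed to 0.05 M KCl. The read-out was DNA supercoiling activity.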

DNA gyrase = DNA gyrase (Staphylococcus aureus, UniProt P0A0K8+P20831); test: Inhibition of Staphylococcus aureus DNA gyrase; assay type: protein-complex assay
DNA gyrase, sequence (P0A0K8 whole entry): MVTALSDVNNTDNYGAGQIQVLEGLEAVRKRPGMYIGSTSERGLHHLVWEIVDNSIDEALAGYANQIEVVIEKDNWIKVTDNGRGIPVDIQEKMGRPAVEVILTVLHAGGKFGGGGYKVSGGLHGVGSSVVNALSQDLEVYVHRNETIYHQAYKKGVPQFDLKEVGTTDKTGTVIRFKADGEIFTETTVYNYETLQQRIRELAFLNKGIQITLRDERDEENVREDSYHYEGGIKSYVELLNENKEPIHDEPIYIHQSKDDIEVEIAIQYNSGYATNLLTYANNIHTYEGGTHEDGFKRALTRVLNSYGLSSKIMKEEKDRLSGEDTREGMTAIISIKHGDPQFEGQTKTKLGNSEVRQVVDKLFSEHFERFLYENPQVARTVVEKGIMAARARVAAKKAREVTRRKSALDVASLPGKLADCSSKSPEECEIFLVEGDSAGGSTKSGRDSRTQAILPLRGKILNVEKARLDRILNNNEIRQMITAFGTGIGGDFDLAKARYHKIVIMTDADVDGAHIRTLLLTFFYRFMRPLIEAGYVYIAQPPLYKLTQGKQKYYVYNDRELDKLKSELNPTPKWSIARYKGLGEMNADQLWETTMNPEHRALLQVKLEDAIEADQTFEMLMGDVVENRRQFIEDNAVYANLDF
DNA gyrase, sequence (P20831 whole entry): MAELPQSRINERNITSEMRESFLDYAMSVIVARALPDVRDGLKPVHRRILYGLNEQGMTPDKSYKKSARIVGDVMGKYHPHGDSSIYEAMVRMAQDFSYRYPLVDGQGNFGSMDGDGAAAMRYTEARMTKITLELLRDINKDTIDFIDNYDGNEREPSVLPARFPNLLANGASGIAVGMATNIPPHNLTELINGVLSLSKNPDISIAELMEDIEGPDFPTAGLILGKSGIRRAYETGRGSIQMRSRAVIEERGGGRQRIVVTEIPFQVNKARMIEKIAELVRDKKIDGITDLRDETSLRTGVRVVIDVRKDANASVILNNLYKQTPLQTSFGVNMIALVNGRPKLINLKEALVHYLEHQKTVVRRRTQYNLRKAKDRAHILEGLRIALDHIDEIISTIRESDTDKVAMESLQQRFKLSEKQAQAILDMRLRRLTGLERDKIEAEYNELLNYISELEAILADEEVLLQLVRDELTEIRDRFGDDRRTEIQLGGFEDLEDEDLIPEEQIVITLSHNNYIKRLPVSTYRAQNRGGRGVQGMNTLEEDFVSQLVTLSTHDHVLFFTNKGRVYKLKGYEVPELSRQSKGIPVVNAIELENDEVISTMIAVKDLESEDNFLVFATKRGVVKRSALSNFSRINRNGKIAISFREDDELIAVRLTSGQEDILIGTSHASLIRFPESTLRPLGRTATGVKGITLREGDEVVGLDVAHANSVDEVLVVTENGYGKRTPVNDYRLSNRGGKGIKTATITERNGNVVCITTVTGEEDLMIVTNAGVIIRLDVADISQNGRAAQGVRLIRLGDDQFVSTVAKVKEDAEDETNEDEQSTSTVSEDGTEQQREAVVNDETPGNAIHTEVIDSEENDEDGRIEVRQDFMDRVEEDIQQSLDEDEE

| Compound | MIC (Escherichia coli) | MIC (Bacillus subtilis) | MIC (Pseudomonas fluorescens) | MIC (Staphylococcus aureus) | IC50 [1] | IC50 (DNA gyrase) |
| --- | --- | --- | --- | --- | --- | --- |
| C=Cc1ccccc1-c1nc(N2N=C(c3ccc(Cl)cc3Cl)CC2N2CCc3ccccc3C2)c(C)o1 (stereo not drawn) | > 50 µg/mL | 6.25 µg/mL (≈ 11.8 µM) | 50 µg/mL (≈ 94.4 µM) | 3.12 µg/mL (≈ 5.9 µM) | – | – |
| COc1ccc2c(c1)CN(C1CC(c3ccccc3F)=NN1c1nc(-c3ccccc3C(F)(F)F)oc1C)CC2 (stereo not drawn) | 50 µg/mL (≈ 90.8 µM) | 25 µg/mL (≈ 45.4 µM) | 25 µg/mL (≈ 45.4 µM) | 25 µg/mL (≈ 45.4 µM) | – | – |
| C=Cc1ccccc1-c1nc(N2N=C(c3ccccc3C(F)(F)F)CC2N2CCc3ccc(OC)cc3C2)c(C)o1 (stereo not drawn) | 50 µg/mL (≈ 89.5 µM) | 6.25 µg/mL (≈ 11.2 µM) | 3.12 µg/mL (≈ 5.59 µM) | 6.25 µg/mL (≈ 11.2 µM) | – | – |
| C=Cc1ccccc1-c1nc(N2N=C(c3ccc(-c4ccco4)cc3)CC2N2CCc3ccc(OC)cc3C2)c(C)o1 (stereo not drawn) | > 50 µg/mL | 3.12 µg/mL (≈ 5.61 µM) | 25 µg/mL (≈ 44.9 µM) | 3.12 µg/mL (≈ 5.61 µM) | – | – |
| COc1ccc2c(c1)CN(C1CC(c3ccccc3)=NN1c1nc(-c3ccccc3F)oc1C)CC2 (stereo not drawn) | > 50 µg/mL | 25 µg/mL (≈ 51.8 µM) | > 50 µg/mL | 25 µg/mL (≈ 51.8 µM) | – | – |
| COc1ccc2c(c1)CN(C1CC(c3ccccc3)=NN1c1nc(-c3ccccc3C(F)(F)F)oc1C)CC2 (stereo not drawn) | 50 µg/mL (≈ 93.9 µM) | 12.5 µg/mL (≈ 23.5 µM) | > 50 µg/mL | 25 µg/mL (≈ 46.9 µM) | – | – |
| Cc1oc(-c2ccccc2C(F)(F)F)nc1N1N=C(c2ccccc2C(F)(F)F)CC1N1CCc2ccccc2C1 (stereo not drawn) | 50 µg/mL (≈ 87.6 µM) | 6.25 µg/mL (≈ 11 µM) | 50 µg/mL (≈ 87.6 µM) | 6.25 µg/mL (≈ 11 µM) | – | – |
| C=Cc1ccccc1-c1nc(N2N=C(c3ccc(Cl)cc3Cl)CC2N2CCc3ccc(OC)cc3C2)c(C)o1 (stereo not drawn) | 50 µg/mL (≈ 89.4 µM) | 3.12 µg/mL (≈ 5.59 µM) | > 50 µg/mL | 3.12 µg/mL (≈ 5.59 µM) | – | – |
| Cc1oc(-c2ccccc2F)nc1N1N=C(c2ccccc2)CC1N1CCc2ccccc2C1 (stereo not drawn) | 6.25 µg/mL (≈ 13.8 µM) | 25 µg/mL (≈ 55.2 µM) | 12.5 µg/mL (≈ 27.6 µM) | 6.25 µg/mL (≈ 13.8 µM) | – | – |
| Cc1oc(-c2ccc(F)cc2F)nc1N1N=C(c2ccccc2F)CC1N1CCc2ccccc2C1 (stereo not drawn) | 25 µg/mL (≈ 51.2 µM) | 25 µg/mL (≈ 51.2 µM) | 25 µg/mL (≈ 51.2 µM) | 6.25 µg/mL (≈ 12.8 µM) | – | – |
| Cc1oc(-c2ccc(F)cc2F)nc1N1N=C(c2ccc(-c3ccco3)cc2)CC1N1CCc2ccccc2C1 (stereo not drawn) | > 50 µg/mL | 0.39 µg/mL (≈ 0.727 µM) | 25 µg/mL (≈ 46.6 µM) | 1.56 µg/mL (≈ 2.91 µM) | 0.25 µg/mL (≈ 0.466 µM) | 233 nM |
| Cc1oc(-c2ccccc2C(F)(F)F)nc1N1N=C(c2ccc(Cl)cc2Cl)CC1N1CCc2ccccc2C1 (stereo not drawn) | > 50 µg/mL | 3.12 µg/mL (≈ 5.47 µM) | > 50 µg/mL | 3.12 µg/mL (≈ 5.47 µM) | – | – |
| C=Cc1ccccc1-c1nc(N2N=C(c3ccccc3F)CC2N2CCc3ccccc3C2)c(C)o1 (stereo not drawn) [TETRAPHENYLPHOSPHONIUM_CHLORIDE] | 50 µg/mL (≈ 104 µM) | 50 µg/mL (≈ 104 µM) | 50 µg/mL (≈ 104 µM) | 50 µg/mL (≈ 104 µM) | > 125 µg/mL | > 261000 nM |
| C=Cc1ccccc1-c1nc(N2N=C(c3ccccc3)CC2N2CCc3ccccc3C2)c(C)o1 (stereo not drawn) | 12.5 µg/mL (≈ 27.1 µM) | 12.5 µg/mL (≈ 27.1 µM) | 12.5 µg/mL (≈ 27.1 µM) | 12.5 µg/mL (≈ 27.1 µM) | – | – |
| Cc1oc(-c2ccccc2C(F)(F)F)nc1N1N=C(c2ccccc2)CC1N1CCc2ccccc2C1 (stereo not drawn) | 50 µg/mL (≈ 99.5 µM) | 12.5 µg/mL (≈ 24.9 µM) | 50 µg/mL (≈ 99.5 µM) | 25 µg/mL (≈ 49.7 µM) | – | – |
| NC[C@H]1O[C@H](O[C@H]2[C@H](O)[C@@H](O[C@H]3O[C@H](CO)[C@@H](O)[C@H](N)[C@H]3O)[C@H](N)C[C@@H]2N)[C@H](O)[C@@H](O)[C@@H]1O [KANAMYCIN] | 3.12 µg/mL (≈ 6.45 µM) | 0.39 µg/mL (≈ 0.805 µM) | 3.12 µg/mL (≈ 6.45 µM) | 1.56 µg/mL (≈ 3.22 µM) | – | – |
| Cc1oc(-c2ccc(F)cc2F)nc1N1N=C(c2ccccc2)CC1N1CCc2ccccc2C1 (stereo not drawn) | 12.5 µg/mL (≈ 26.6 µM) | 12.5 µg/mL (≈ 26.6 µM) | 50 µg/mL (≈ 106 µM) | 12.5 µg/mL (≈ 26.6 µM) | – | – |
| COc1ccc2c(c1)CN(C1CC(c3ccc(Cl)cc3Cl)=NN1c1nc(-c3ccccc3C(F)(F)F)oc1C)CC2 (stereo not drawn) | > 50 µg/mL | 3.12 µg/mL (≈ 5.2 µM) | > 50 µg/mL | 1.56 µg/mL (≈ 2.6 µM) | – | – |
| COc1ccc2c(c1)CN(C1CC(c3ccccc3C(F)(F)F)=NN1c1nc(-c3ccc(F)cc3F)oc1C)CC2 (stereo not drawn) | 25 µg/mL (≈ 44 µM) | 3.12 µg/mL (≈ 5.5 µM) | 25 µg/mL (≈ 44 µM) | 12.5 µg/mL (≈ 22 µM) | – | – |
| COc1ccc2c(c1)CN(C1CC(c3ccc(-c4ccco4)cc3)=NN1c1nc(-c3ccccc3F)oc1C)CC2 (stereo not drawn) | 25 µg/mL (≈ 45.6 µM) | 1.56 µg/mL (≈ 2.85 µM) | > 50 µg/mL | 1.56 µg/mL (≈ 2.85 µM) | – | – |
| COc1ccc2c(c1)CN(C1CC(c3ccc(Cl)cc3Cl)=NN1c1nc(-c3ccccc3F)oc1C)CC2 (stereo not drawn) | > 50 µg/mL | 1.56 µg/mL (≈ 2.83 µM) | > 50 µg/mL | 1.56 µg/mL (≈ 2.83 µM) | – | – |
